Most compounds without a hit are left out; they make up all but 4.6% or so of the library.
OX1R antag-1 = antagonists of human orexin 1 receptor; O43613; CHO/OX1R cells, Fluo-8 calcium fluorescence, orexin A; inhibition, % at 5 µM; hit rate 0.43% among 330,000;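 active = inhibition above its plate's threshold, mean inhibition of all tested compounds on the plate plus 3 SD, cut at about 37% in these data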
GPR7 antag = human neuropeptides B/W receptor 1 antagonism | GPR7-expressing cells, fluorescence antagonist assay | inhibition, % at 4.4 µM | hit rate 1.1% among 290,000 | AID 1861; in the data active = inhibition above about 16%, passing the limit was not always enough;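 note: cells stimulated with the agonist NPW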
Target sequence (P48145 whole entry, looked up): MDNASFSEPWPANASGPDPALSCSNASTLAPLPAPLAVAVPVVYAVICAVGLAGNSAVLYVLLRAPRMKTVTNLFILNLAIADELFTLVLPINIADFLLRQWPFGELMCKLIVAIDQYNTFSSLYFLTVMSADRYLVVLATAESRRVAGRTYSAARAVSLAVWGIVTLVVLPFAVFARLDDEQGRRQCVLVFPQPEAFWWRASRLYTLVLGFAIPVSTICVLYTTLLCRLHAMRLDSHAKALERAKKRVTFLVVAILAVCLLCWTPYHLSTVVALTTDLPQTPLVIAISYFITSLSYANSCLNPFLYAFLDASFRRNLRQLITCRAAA
CHO parental Ca = signal in parental CHO cells, OX1R antagonist counter-screen. hit rate 0.63% among 330,000. parental CHO-K1, ATP-induced calcium, Fluo-8 fluorescence. inhibition, % at 5.6 µM;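 active = inhibition above that plate's mean sample inhibition plus 3 SD, cut at about 26% in these data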
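Test system: untransfected parental CHO cell line. Compound: one dose, 5.6 µM nominal. Detection: intracellular calcium via Fluo-8 no-wash fluorescent dye. Measure: % inhibition. Benchmarks: ATP-challenged DMSO wells low, unchallenged DMSO wells high.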
TAAR1 antagonist = human TAAR1 antagonism; Q96RJ0; CHO RD-HGA16 TAAR1, Fluo-8 calcium fluorescence, antagonist; inhibition, % at 3 µM; hit rate 1.5% among 360,000;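 active = inhibition above a per-plate cutoff, the mean inhibition of test compounds on that plate plus 3 SD, cut at about 49% in these data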
Target sequence (Q96RJ0 whole entry, looked up): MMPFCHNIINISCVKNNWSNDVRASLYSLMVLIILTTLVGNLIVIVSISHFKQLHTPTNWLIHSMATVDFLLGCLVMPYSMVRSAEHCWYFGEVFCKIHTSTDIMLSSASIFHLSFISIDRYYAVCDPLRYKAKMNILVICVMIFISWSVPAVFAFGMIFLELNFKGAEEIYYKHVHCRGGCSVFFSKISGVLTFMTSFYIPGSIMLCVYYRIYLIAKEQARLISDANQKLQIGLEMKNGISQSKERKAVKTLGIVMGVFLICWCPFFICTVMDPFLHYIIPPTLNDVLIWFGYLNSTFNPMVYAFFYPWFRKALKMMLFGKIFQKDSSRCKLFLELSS
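Test system: hTAAR1-expressing CHO RD-HGA16 cells, Gα16-coupled; Probe or stimulus: EC80 β-phenethylamine stimulus; Compound dosing: single nominal final test compound concentration of 3 µM; Timing: 140 s kinetic read after compound, 140 s after agonist; Signal: Fluo-8 calcium-sensitive fluorescence; Measure: % inhibition of agonist calcium response; Controls: DMSO and EC80 PEA controls.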
OX1R antag-2 = OX1R (human) antagonism | OX1R-expressing cells, FRET antagonist read-out | inhibition, % at 6.6 µM | hit rate 1.8% among 330,000 | AID 485270; in the data active = inhibition mostly above about 38%, no sharp cut-off; inactive = mostly below about 40%
TAAR1 agonist = human TAAR1 agonism; Q96RJ0; CHO RD-HGA16 TAAR1, Fluo-8 calcium fluorescence; vehicle wells 0%, saturating PEA agonist 100%; activation, % at 3 µM; hit rate 0.99% among 360,000; AID 624467;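 active = activation above the mean activation of all test compounds in the run plus 3 SD, cut at about 38% in these data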
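System: CHO-derived RD-HGA16 cells with stable Gα16 and human TAAR1. Times: 17-24 h plating, Fluo-8 75 min 37 °C, 30 min RT. Measured by: calcium-sensitive Fluo-8 signal, excitation 470-495, emission 515-575 nm. Read-out basis: % activation relative to PEA EC100 response. Control set: DMSO and PEA EC100. Repeats: no replicates (n 1).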
A number is an active result; n = inactive; x = no result given.

SMILES	OX1R antag-1	GPR7 antag	CHO parental Ca	TAAR1 antagonist	OX1R antag-2	TAAR1 agonist
Cc1ccc(S(=O)(=O)CCC(=O)OCC(=O)NC(N)=O)cc1	n	n	n	n	n	n
CCOC(=O)C(CNc1ccc(OCc2ccccc2)cc1)NC(=O)c1ccccc1 (stereo unspecified)	x	x	x	n	x	n
COc1ccc([N+](=O)[O-])cc1N(CC(O)CN(C)C)S(=O)(=O)c1ccc(C)cc1 (stereo unspecified)	n	n	n	n	n	n
CCCCNC(=O)C[C@H]1C[C@@]2(C(=O)OC)C(=C[C@H](C(C)C)O[C@@H]2C2CC2)N(Cc2ccccc2)C1=O	x	x	x	n	x	n
O=C(NC(Cc1nn[nH]n1)C(=O)OCc1ccccc1)OCc1ccccc1 (stereo unspecified)	x	x	x	n	x	n
Cc1ccccc1Cn1c(C)nc2ccccc21	n	n	41	n	n	n
O=C(CNS(=O)(=O)c1ccccc1)OCC(=O)c1ccc(Br)cc1	n	n	n	n	n	n
O=C(Nc1nccs1)c1ccc(-c2ccccc2Cl)o1	n	n	n	n	59	n
O=C1N=C(N2CCOCC2)S/C1=C\c1ccncc1	n	n	n	n	39	n
CC(C)CC(N)c1csc(Nc2cc(Oc3ccccc3)ncn2)n1 (stereo unspecified)	x	x	x	n	x	n
Cc1ccsc1CNC(=O)C1(C)CCCN1CC(C)C (stereo unspecified)	x	x	x	n	x	n
O=C(CSc1ccc2ccccc2n1)NCc1ccc2c(c1)OCO2	n	n	n	n	53.5	n
COc1ccccc1-c1cc2nc(NCCc3ccncc3)ccn2n1	x	x	x	n	x	n
Cc1[nH]c2ccccc2c1CC(=O)Nc1ccc(Nc2cccnc2)c(-c2ccc(-c3ccccc3)cc2F)c1	x	x	x	n	x	n
OC(c1ccc(F)c(F)c1)c1nc(-c2cccc3cccnc23)cs1 (stereo unspecified)	x	x	x	n	x	n
CC(C)=CCC/C(C)=C/CCC(C)NCCN1CCNCC1 (stereo unspecified)	n	24	n	x	n	x
CC(C)(C)c1ccc(/C=C/C(=O)Nc2ccncc2)cc1	n	n	n	53	n	n
COc1ccc(Nc2nc3ccccc3nc2-n2nc(C)cc2C)cc1	n	n	n	n	n	n
CC[C@H](C)[C@@H]1NC(=O)c2cc([N+](=O)[O-])cc(I)c2SC[C@@H](C(N)=O)NC(=O)[C@H](CCCCN)NC1=O	n	n	n	n	61	n
Nc1cc(C(=O)N/N=C/c2cccc([N+](=O)[O-])c2)n[nH]c1=O	n	n	n	n	52	n
O=C(Cn1nnc(-c2ccccc2)n1)Nc1ccc2c(c1)OCO2	n	n	n	n	n	42.3
CC(C)(C)S(=O)N1Cc2cc(C(=O)NCC(F)(F)F)nc(-c3cccc(-c4cccc(F)c4)c3)c2[C@@H]1CCO (stereo partly specified)	x	x	x	51	x	n
O=C(COC(=O)CN1C(=O)c2ccccc2C1=O)Nc1ccccc1C(F)(F)F	x	x	x	n	x	n
COC(=O)C1=C(C)N(CC(C)C)C(=S)NC1c1ccc(-c2ccccc2)cc1 (stereo unspecified)	x	x	x	n	x	n
COCCOc1cc(Nc2nnc(C(F)(F)F)s2)c(Cl)cc1Cl	n	n	n	n	n	n
SMILES	OX1R antag-1	GPR7 antag	CHO parental Ca	TAAR1 antagonist	OX1R antag-2	TAAR1 agonist
COC(=O)c1ccc(CSc2nc3c(cnn3-c3ccccc3)c(=O)[nH]2)o1	n	n	n	n	55	n
COc1ccc(C2=NOC(Cn3nc(C(=O)NCc4ccc(C)cc4)cc3-c3ccccc3)C2)cc1 (stereo unspecified)	n	x	n	58	n	n
Nc1scc2c(C(=O)N/N=C/c3ccc(Cl)cc3)nn(-c3ccccc3)c(=O)c12	n	n	n	n	47	n
O=[N+]([O-])c1cc(C(F)(F)F)ccc1NCCCN1CCOCC1	n	n	n	n	n	n
Cc1ccc(-c2cnc3c(c2)C(=O)N([C@H](C)CO)C[C@H](C)[C@@H](CN(C)Cc2ccccc2F)O3)cc1	x	x	x	n	x	n
O=C(Nc1cccnc1)c1cccc(S(=O)(=O)Nc2ccccc2F)c1	x	x	x	n	x	n
Cc1c(NC(=O)CCCN2C(=O)c3cccc4cccc(c34)C2=O)c(=O)n(-c2ccccc2)n1C	n	n	n	n	42	n
O=C(Nc1ccc2oc(-c3cccnc3)nc2c1)c1ccco1	n	n	n	n	n	n
Cc1ccc(C)c(N=Nc2ccc(O)c3ncccc23)c1	n	n	37.3	n	n	n
Cc1ccc([C@@H]2CC=C(C(=O)O)[C@H](c3ccc(Br)cc3)N2S(=O)(=O)c2ccc(C)cc2)cc1	n	x	n	n	39	n
COc1ccc(Cl)cc1-c1noc([C@@H]2O[C@H](CO)[C@H](O)[C@H](O)[C@H]2O)n1	x	x	x	n	x	n
NC(Cc1ccc(C(F)(F)F)cc1)c1csc(NC(=O)NCCc2ccccc2)n1 (stereo unspecified)	x	x	x	n	x	n
Cn1c(=NC(=O)CS(=O)(=O)c2ccccc2)sc2ccccc21	n	x	n	n	n	n
O=C(/C=C/c1ccccc1Cl)Nc1cccc(O)c1	n	22.3	n	n	n	n
N#C/C(=C/c1ccc(Sc2nc3ccccc3[nH]2)o1)c1ccccc1F	n	n	n	n	52.5	n
COc1ccc(Cn2nnc3c(=O)[nH]c(C4CCN(S(=O)(=O)c5ccc(C)cc5)CC4)nc32)cc1	n	n	n	n	n	n
Cc1nonc1C(=O)N/N=C/c1ccncc1	n	n	n	n	n	n
O=C(N/N=C/c1cc(Cl)cc([N+](=O)[O-])c1O)c1ccc2c(c1)OCO2	n	n	n	n	56.4	n
CC(CCc1ccccn1)(CCc1ccccn1)C(=O)c1ccccc1	x	x	x	53.5	x	n
Cc1cc(C(=O)Nc2ccc3c(c2)CCC3)ccc1[N+](=O)[O-]	n	x	n	n	45.3	n
CCOC(=O)c1c(NC(=O)Nc2ccccc2)sc(C)c1C	n	n	n	n	n	n
NC(N)=N/N=C/c1ccc(Cl)c(Cl)c1	n	n	n	n	n	39
Cc1cc(=O)oc2cc(NC(=O)c3c(Cl)cnn3C)ccc12	n	n	n	n	61	n
Cc1ccccc1-c1cc2nc(Nc3ccc(F)cc3)n(C)c(=O)c2s1	x	x	x	n	x	n
S=C(NC1CCCCC1)N1CCc2[nH]c3ccccc3c2C1	n	n	n	n	n	n
CCOC(=O)c1nn(-c2ccccc2)c(=O)c2c(NC(C)=O)scc12	n	n	n	n	n	n

Bioassay records: PubChem, The Scripps Research Institute Molecular Screening Center
